DNMT1 block – blocks human DNA methyltransferase DNMT1; P26358; DNMT1 molecular beacon, Hinp1I cleavage, fluorescence; inhibition (reported as % activation of signal), % at 10 µM; hit rate 0.83% among 360,000; AID 588458; in the data active = inhibition above about 50%
STEP inh – blocks human striatal-enriched tyrosine phosphatase. P54829. recombinant STEP, OMFP fluorogenic substrate, fluorescence. inhibition, % at 20 µM. hit rate 0.25% among 360,000. AID 588621;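 active = inhibition at 20 µM, scaled per plate between control wells, above about 37%, limit read from the data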;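 also: 0% = DMSO with enzyme and substrate and 100% = substrate only without enzyme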
Target sequence (P54829 whole entry, looked up): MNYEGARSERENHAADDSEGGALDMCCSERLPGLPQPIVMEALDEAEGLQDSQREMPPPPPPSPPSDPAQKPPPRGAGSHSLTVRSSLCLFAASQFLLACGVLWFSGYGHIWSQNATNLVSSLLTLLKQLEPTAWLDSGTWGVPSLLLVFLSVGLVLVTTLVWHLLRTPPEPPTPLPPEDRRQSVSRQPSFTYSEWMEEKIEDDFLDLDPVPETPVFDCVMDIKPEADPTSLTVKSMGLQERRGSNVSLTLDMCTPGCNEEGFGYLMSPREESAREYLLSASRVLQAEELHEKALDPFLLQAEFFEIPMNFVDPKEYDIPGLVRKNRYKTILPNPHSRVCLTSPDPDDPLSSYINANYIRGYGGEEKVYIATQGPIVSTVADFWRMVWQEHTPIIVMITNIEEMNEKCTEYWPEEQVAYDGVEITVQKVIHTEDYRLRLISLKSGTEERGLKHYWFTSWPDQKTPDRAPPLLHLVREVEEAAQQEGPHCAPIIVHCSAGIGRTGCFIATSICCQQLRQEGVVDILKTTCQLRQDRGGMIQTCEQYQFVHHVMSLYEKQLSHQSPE
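System: STEP (striatal-enriched tyrosine phosphatase) enzyme, cell-free; medium: Bis-Tris pH 6.0 buffer with DTT, detergent; dosing: 20 µM, 1% DMSO; times: reaction 20 min, ambient temperature; detection: fluorescence, 480/540 nm; read-out basis: normalized % inhibition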
F508del corr – CFTR F508del correction in bronchial cells | CFBE cells, YFP halide quenching; stimulated with forskolin plus potentiator P3; % fluorescence drop versus neutral controls | activity (quench increase), % at 7.58 µM | hit rate 0.36% among 350,000 | AID 720511;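 active = mean added fluorescence quench of at least 8% versus neutral control, with both replicates also reaching 8%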;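 also: cells transiently co-express mutant CFTR-F508del with the halide-sensitive YFP; corrector assay measuring rescue of mutant channel to the surface after 24 h compound exposure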
SUMO1-SIM PPI – modulators of human SUMO1-mediated protein-protein interactions; inhibition, % at 20 µM; hit rate 0.33% among 360,000; SUMO1 binding to a labelled peptide, TR-FRET, 1 h; P63165; in the data active = inhibition above about 37%
Target sequence (P63165 whole entry, looked up): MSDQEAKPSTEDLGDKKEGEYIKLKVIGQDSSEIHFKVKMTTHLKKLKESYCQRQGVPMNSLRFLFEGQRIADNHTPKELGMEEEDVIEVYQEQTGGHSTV
Scp1 inh – blocks human Scp-1 phosphatase activity; Q9GZU7; Recombinant Scp1, phosphopeptide, malachite green phosphate absorbance; inhibition, % at 20 µM; hit rate 0.88% among 340,000; AID 493091;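 active = inhibition above about 50% at 20 µM, limit read from the data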;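 also: plate controls were DMSO wells with enzyme for no effect and wells lacking enzyme for full effect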
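Test system: SCP-1 phosphatase catalytic domain, residues 76-261; measured by: colorimetric phosphate reagent with accelerator and stabiliser, absorbance at 630 nm; timing: enzyme reaction 45 min at room temperature, colour 5 min, stabilisation 30 min; also added: Phosphorylated 17-residue peptide substrate; compound dosing: one concentration, 20 µM, with 1.0% DMSO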
LMPTP block – blocks human LMPTP phosphatase | recombinant LMPTP-A, OMFP fluorogenic substrate, fluorescence intensity | inhibition, % at 20 µM | hit rate 0.22% among 360,000;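 active = compounds that cut the enzyme signal by at least half of the control window in the single-dose screen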;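 also: plate controls were DMSO wells with enzyme plus substrate for no effect and substrate without enzyme for full effect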
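material = LMPTP-A | quantity = 0.625 nM enzyme | reagent = OMFP substrate, 400 µM final | buffer or medium = Bis-Tris pH 6.0, DTT, detergent | detection = endpoint fluorescence intensity from OMFP dephosphorylation | dosing = single 20 µM dose | read-out basis = % inhibition relative to no-enzyme and uninhibited control wells | control set = no-enzyme and uninhibited controls | timing = 50 min at room temperature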
DNMT1 interf DR – beacon fluorescence artifact, dose response counter-screen. AID 602382. 200 tested, under 10 active. molecular beacon fluorescence, spectral interference counter-screen. shares compounds with DNMT1 block. IC50, µM; call rule not given here
DNMT1 confirm – confirmation of human DNMT1 inhibitors | shares compounds with DNMT1 block | DNMT1 molecular beacon HinP1I cleavage, fluorescence | inhibition, % at 10 µM | hit rate 8% among 2,300 | AID 602385;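 active = average inhibition of at least 30% in the single-concentration confirmation test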
DNMT1 interf – counter-screen for DNMT1 inhibitors: spectral interference. shares compounds with DNMT1 block. DNMT1 molecular beacon spectral interference counterscreen, fluorescence 485/520. activation (fluorescence interference), % at 10 µM. hit rate 1% among 2,300;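 active = activation of at least 30% at 10 µM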;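 also: DNMT1 catalytic domain with a HinP1I cleavage step and a FAM/dabcyl DNA beacon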
* marks the source's active call; other numbers are inactive results; . = not tested or not shown. Rows were chosen to be rich in hits. Some 1.6% of all compounds tested hit in one or more screens of this group.

SMILES | DNMT1 block | STEP inh | F508del corr | SUMO1-SIM PPI | Scp1 inh | LMPTP block | DNMT1 confirm | DNMT1 interf | others
Cn1ncn2c(=O)c3c(nc12)-c1ccccc1CC31CCCC1 | 85* | 2 | 0 | 6 | -9 | 1 | 1 | 3
Cc1ccc(OCC(=O)N2c3ccccc3NC(=O)C2(C)C)c([N+](=O)[O-])n1 | 0 | -1 | -1 | 7 | 4 | -2 | . | .
COCCNCCCCSc1ccc(Cl)cc1 | 75* | -1 | 3 | -2 | 1 | -2 | 0 | 0
O=C(C[C@H]1CC[C@@H](NC(=O)Cc2ccccn2)[C@@H](CO)O1)NCCCN1CCOCC1 | . | . | -2 | . | . | . | . | .
O=C(c1cc(-c2ccco2)nc2ccccc12)N1CCCC(C(F)(F)F)C1 (stereo not drawn) | 66* | 4 | 0 | 5 | 40 | 4 | 1 | -2
CCOC(=O)N1CCN(S(=O)(=O)c2ccc3c4c(cccc24)C(=O)N3)CC1 | -1 | 1 | -1 | -34 | -7 | -4 | . | .
C[C@H](CO)N1C[C@H](C)[C@H](CN(C)C(=O)Nc2cccc3ccccc23)Oc2ccc(NC(=O)Nc3cccc4ccccc34)cc2C1=O | . | . | 0 | . | . | . | . | .
O=C(O)CSc1cc(C(=O)c2ccccc2O)cn2c(=O)c3c4c(sc3nc12)CCCC4 | 73* | 96* | 3 | 35 | 66* | 34 | 61* | 0 | DNMT1 interf DR=>99
C=C(C)C(=O)Nc1cccc(C2=NOC3(C2)C[C@H](C(N)=O)N(C(=O)CC)C3)c1 (stereo partly drawn) | 99* | 3 | . | 62* | 64* | 0 | 55* | 1 | DNMT1 interf DR=>99
O=C(O)C(c1ccccc1)N1C(=O)/C(=C\c2ccc(-c3ccc(Br)cc3)o2)SC1=S (stereo not drawn) | 93* | 11 | -1 | 91* | 20 | 65* | 93* | -2 | DNMT1 interf DR=47*
CC(C)Cc1nnc(NC(=O)Cc2cccs2)s1 | 63* | 10 | . | 1 | 19 | 6 | 20 | -3
O=C(CCN1C(=O)/C(=C/C=C/c2ccccc2)SC1=S)Nc1cccnc1 | 62* | 0 | . | -8 | -6 | 4 | 0 | 0
CC(C)NC(=O)N[C@H]1C=C[C@@H](CC(=O)N2CCCCC2)O[C@H]1CO | . | . | -1 | . | . | . | . | .
CC(=O)Nc1ccc(NC(=O)C2CCCN2C(=O)NCc2ccccc2)cc1 (stereo not drawn) | 88* | 4 | 1 | 1 | -7 | -1 | 2 | 3
CC(C)C[C@@H]1NC(=O)[C@H](Cc2ccccc2)N(C)C(=O)[C@H](C)NC(=O)c2ccccc2NC(=O)[C@H](Cc2ccc(O)cc2)N(C)C1=O | 79* | 1 | -5 | 4 | 7 | 1 | 3 | 6
COc1ccc(/C=C2/SC(=O)N(CCC(=O)Nc3ccccc3)C2=O)cc1OC | 62* | 1 | 1 | -5 | 3 | 0 | 2 | 3
Clc1ccc(-c2nn3c(-c4ccccc4)nnc3s2)cc1 | 4 | 3 | . | 1 | -5 | 1 | . | .
O=c1c2c3c(sc2[nH]c(=S)n1Cc1ccco1)CCC3 | 83* | 26 | 3 | 43* | 27 | 13 | 6 | 1
CO[C@@H]1CN(C)C(=O)c2ccc(NC(=O)Cc3ccccc3)cc2OC[C@@H](C)N(C)C[C@H]1C | . | . | -2 | . | . | . | . | .
CCOC(=O)c1sc2nc(CSc3ccccc3Cl)[nH]c(=O)c2c1C | 4 | 0 | -1 | -1 | -5 | -2 | . | .
COc1ccc(N2CC(C(=O)Nc3ccc(S(=O)(=O)N4CCCCC4)cc3)CC2=O)cc1 (stereo not drawn) | -4 | -1 | 3 | 2 | -5 | -1 | . | .
Cc1ccc(N=Nc2c(N)nn3c(N)c(C#N)c(C)nc23)cc1 | 79* | 12 | 1 | -24 | 3 | 9 | 13 | 5
O=C(COc1ccc(S(=O)(=O)N2CCCC2)cc1)NCc1ccco1 | 18 | 3 | . | 2 | 26 | 0 | . | .
Cc1cc(SCC(=O)N2CCCC2=O)nc2c(C)cccc12 | 80* | -1 | -3 | -2 | -4 | 1 | 3 | -1
CC(C)[C@H](NC(=O)[C@H](Cc1ccccc1)n1c(=O)[nH]c2ccccc2c1=O)C(=O)N1CCC[C@@H]1C(=O)O | 82* | 2 | 0 | 3 | 1 | 1 | -1 | 2
SMILES | DNMT1 block | STEP inh | F508del corr | SUMO1-SIM PPI | Scp1 inh | LMPTP block | DNMT1 confirm | DNMT1 interf | others
CN(C)S(=O)(=O)c1cccc(C(=O)OCC(=O)c2ccc3c(c2)NC(=O)CO3)c1 | 3 | 1 | 1 | 3 | -5 | 1 | . | .
COCC(=O)N(C)C[C@H]1Oc2ncc(-c3ccc(C)cc3)cc2C(=O)N([C@H](C)CO)C[C@H]1C | . | . | 1 | . | . | . | . | .
COc1cc(N)c(C(=O)c2nccc3cc(OC)c(OC)cc23)cc1OC | -3 | 4 | -3 | -8 | -5 | -2 | . | .
CCCC(=O)Nc1ccc(-c2nc3cc(C)c(C)cc3o2)cc1 | 56* | -1 | . | -1 | -3 | -2 | -1 | -5
CO[C@H]1CN(C)C(=O)c2cc(NS(C)(=O)=O)ccc2OC[C@@H](C)N(CCC(F)(F)F)C[C@H]1C | . | . | 0 | . | . | . | . | .
C[n+]1cccc2c(Br)ccc([O-])c21 | 84* | 17 | 3 | 49* | -15 | 53* | -1 | 2
CO[C@@H]1CN(C)C(=O)c2cc(NC(=O)Nc3cccc(F)c3)ccc2OC[C@H](C)N(C(=O)C2CC2)C[C@H]1C | . | . | 2 | . | . | . | . | .
CCNC(=O)[C@@H]1[C@@H](CO)[C@@H]2Cn3c(ccc(C4=CCCCC4)c3=O)[C@@H]2N1C(=O)CC1CC1 | . | . | -1 | . | . | . | . | .
C[C@@H]1CCCCO[C@@H](CN(C)Cc2ccc(C(=O)O)cc2)[C@@H](C)CN([C@@H](C)CO)C(=O)c2cc(NC(=O)c3ccccc3)ccc2O1 | . | . | -1 | . | . | . | . | .
CCS(=O)(=O)Nc1ccc2c(c1)C(=O)N(C)[C@@H]1CC[C@H](CC(=O)Nc3ccccc3)O[C@@H]1CO2 | . | . | -3 | . | . | . | . | .
CN1[C@@H]2c3ccc(/C=C/c4ccccc4)c(=O)n3C[C@@H]2[C@@H](CO)[C@@H]1C(=O)N1CCOCC1 | . | . | 0 | . | . | . | . | .
O=C(COc1ccccc1[N+](=O)[O-])Nc1ccc(NC(=O)c2cc3ccccc3o2)cc1 | 59* | 13 | 1 | 35 | 29 | 20 | 2 | -4
Cc1ccc(-c2nc3cccnc3o2)cc1NC(=O)COc1ccc(Cl)cc1C | 73* | 5 | . | 19 | 3 | 2 | 2 | -7
O=C(N/N=C/c1ccco1)c1cc2ccccc2o1 | 1 | 0 | -1 | -25 | -5 | -1 | . | .
